This note sets out measurements from article PMC4303873 (Scientific Reports, 2015).

Each structure is given as a SMILES string.

Data set [1] concerns zebrafish embryos. Kind of data set: Zebrafish in vivo assay. The following applies: for decrease of pigmentation level of zebrafish: 50 μM, 9 to 57 hpf (48 h exposure). The method in brief: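 Synchronized zebrafish embryos, three per well in 200 μl embryo medium. Test compound solutions (in 1% DMSO), 10–50 μM, added from 9 to 57 hpf (48 h exposure). […] At 57 hpf, embryos anesthetized in tricaine, mounted in 1% methyl cellulose and photographed under a stereomicroscope. Body pigmentation scored by phenotype and by image pixel measurement.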

Data set [2] concerns the target mushroom tyrosinase. Kind of data set: Mushroom tyrosinase inhibition assay and IC50 determination. It counts as biochemical.
Data set [3] concerns Normal human epidermal melanocytes. Kind of data set: Cell viability. Type of data set: cell-based. The following applies: concentration ranging from 0 to 50 μM. In short, it runs like this: (§1)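 Normal human epidermal melanocytes grown in Medium 254 with HMGS. Confluent cells trypsinized, resuspended in Melanocyte Growth Medium M2 and seeded at 2 × 10^4 cells/well. After 24 h, exposed to test compound at 5 or 50 μM at 37°C for 72 h. […] Viability read by MTT.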

A short description of data set [4]: Cell viability. It counts as cell-based, human. The following applies: human, normal human epidermal melanocytes. In short, it runs like this: as §1
The subject of data set [5] is ICR male mice. The data set is described as follows: Acute oral toxicity study in mice. Type of data set: in vivo. The method in brief:
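ICR male mice (Crl:CD1), 24 animals randomized into 4 groups of six. Single oral gavage at 1500, 3000 or 6000 mg/kg, or vehicle (4% Tween 80 in water for injection), at 20 ml/kg adjusted to pre-dose body weight. Mortality checked twice daily and clinical signs once daily, SD3–SD14. Body weight taken SD1, SD8 and SD15. Gross necropsy of thoracic and abdominal cavities on SD15.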

In data set [6] the test system is Normal human epidermal melanocytes. Kind of data set: Melanin quantification assay in normal human melanocytes. It counts as cell-based. The following applies: 50 μM, 72 hours. The method in brief: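 Normal human epidermal melanocytes in Medium 254 with HMGS, trypsinized into M2 medium and seeded at 1 × 10^5 cells/well. After 24 h, treated for 72 h at 37°C. […] Cell pellets dissolved in 1N NaOH at 70°C for 1 h and spun at 10,000 × g for 10 min. Supernatant OD405 measured.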

`Oc1ccc(CSCc2ccc(O)cc2)cc1` [T1, bis(4-hydroxybenzyl)sulfide]: in data set [1], the “decrease of pigmentation level of zebrafish” value is “about 41.4%”. In addition, in data set [1] (both at 50 μM), the “decrease of pigmentation relative to kojic acid” value worked out at 3 fold. Further, the “adverse side effects in zebrafish” value in data set [1] (zebrafish, in vivo) is given as “without any adverse side effects”. Also, in data set [2] (Dixon plot), the affinity, expressed as Ki, was 58 ± 6 nM and the type of inhibition entry is reported as “strong competitive inhibitor”. For the same compound, the IC50 – broadly, the concentration that inhibits the measured activity by half – in data set [2] (L-tyrosine substrate, dopachrome at 475 nm, triplicate) amounted to 530 nM. Further, in data set [3], the “cytotoxicity to normal human melanocyte cells” value is “non-cytotoxic”. Also, in data set [4], the viability (in general, the share of living cells, or the viability signal relative to a control) at 72 h, 5 µM worked out at 99.2% and the viability at 72 h, 50 µM is 97.2%. Moreover, the “dose with no adverse toxic effects” value in data set [5] (ICR mice, single oral dose) is reported as “up to 6000 mg/kg”. Moreover, in data set [5] (single oral dose 1500, 3000, and 6000 mg/kg), the “body weight and body gain versus control mice” value is reported as “no difference”. Besides, the “death and clinical symptoms” value in data set [5] (single oral dose 1500, 3000, and 6000 mg/kg, 14 days observation) is “no death and abnormal clinical symptom”. Moreover, the “gross lesions at necropsy” value in data set [5] (single oral dose 1500, 3000, and 6000 mg/kg, SD15) is “no observable gross lesion”.
On to `O=c1cc(CO)occ1O` [kojic acid, reference compound], for which, in data set [1], the “decrease of pigmentation level of zebrafish” value amounted to 12.9%. The “decrease of melanin content” value in data set [6] was “very few or no melanin content decrease”.
On to `OC[C@H]1O[C@H](Oc2ccc(O)cc2)[C@H](O)[C@@H](O)[C@@H]1O` [α-arbutin], for which, in data set [6], the “decrease of melanin content” value was “very few or no melanin content decrease”.
For `OC[C@H]1O[C@@H](Oc2ccc(O)cc2)[C@H](O)[C@@H](O)[C@@H]1O` [β-arbutin], in data set [6], the “decrease of melanin content” value is listed as “very few or no melanin content decrease”.
